Ends that are not written are not given here.
Assays:
Tah1 [1] = biological target: T1, Tah1 (Saccharomyces cerevisiae, UniProt P25638); experiment: ITC of peptides injected into Tah1; type: binding, S. cerevisiae
T1 sequence (P25638 1-111): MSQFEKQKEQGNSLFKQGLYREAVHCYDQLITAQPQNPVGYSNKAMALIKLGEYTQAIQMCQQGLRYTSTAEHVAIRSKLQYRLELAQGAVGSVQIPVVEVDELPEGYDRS

yeast Hsp90 M705V = experiment: ITC of TPR-domain proteins with yeast Hsp90 M705V; type: binding; details: 300 μM Tah1 injected into 30 μM yeast Hsp90 M705V, 4 °C, pH 8.0
In short: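 ITC: mouse CHIP or yeast Tah1 (His tags cleaved) at 300 µM was titrated as 9–11 injections of 27 µl into 30 µM yeast Hsp90 M705V. Runs were at 30 °C for CHIP and 4 °C for Tah1, in 20 mM Tris/HCl pH 8.0, 1 mM EDTA, 5 mM NaCl. Data were corrected for separately measured heat of dilution and fitted by nonlinear least squares for stoichiometry, binding constant and enthalpy.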

Tah1 [2] = biological target: T1, Tah1; experiment: Sedimentation equilibrium analytical ultracentrifugation of Tah1; type: physicochemical, S. cerevisiae; details: for Kd: 20 °C, pH 7.5
In short: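 Tag-cleaved Tah1 was dialysed into 20 mM Tris/HCl pH 7.5, 1 mM EDTA, 5 mM NaCl. Sedimentation equilibrium was run at 20 °C, loading 7.0 and 0.5 mg·ml−1 (547 and 39 µM), with a 12 mm path. Initial scans at 726 g checked for aggregates, followed by 39030 g, scanning hourly until unchanged (24 h). Data were fitted by INVEQ, Mfit and NONLIN, and Ka was reciprocated to Kd. Reversible versus irreversible dimer was judged by comparing the two loadings.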

| Substance | Kd (Tah1 [1]) [µM] | also measured |
| --- | --- | --- |
| AEGPTAEEVD | 14.8 ± 0.7 |  |
| AEGPTMEEVD | 4.2 ± 0.5 |  |
| PADAAMEEVD | 0.75 ± 0.04 |  |
| PADTEAEEVD | 3.3 ± 0.2 |  |
| PADTEVEEVD | 9.8 ± 0.7 |  |
| Tah1: TPR-containing protein associated with Hsp90, S. cerevisiae, 111 amino acid residues, Hsp90-interacting co-chaperone |  | Kd (yeast Hsp90 M705V): 13 ± 1.7 µM; dimeric species present (Tah1 [2]; estimated from INVEQ fit, sedimentation equilibrium): approx. 19%; Kd (Tah1 [2]; read-out: Kd by INVEQ, Tah1 0.5 mg·ml−1 (39 μM), monomer-dimer): 510 µM; Kd (Tah1 [2]; read-out: Kd′ by NONLIN′, Tah1 0.5 mg·ml−1 (39 μM)): 150 µM; Kd (Tah1 [2]; read-out: Kd′ by NONLIN′, Tah1 7.0 mg·ml−1 (547 μM)): 1800 µM |
